Experimental data reported in ChEMBL document CHEMBL1148781, “Phenylimidazole derivatives of 4-pyridone as dual inhibitors of bacterial enoyl-acyl carrier protein reductases FabI and FabK” (J Med Chem, 2007).
In brackets after ≈: the same amount, converted by molar mass.

Columns and labels:
[1] = Inhibition of Escherichia coli FabI
In short: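 His-tagged E. coli FabI (gene from E. coli DH5α, expressed in E. coli TOP10 with arabinose induction, Ni-NTA purified) at 50 µg/mL in 100 mM sodium phosphate pH 7.4 with 0.25 mM crotonoyl-CoA and 0.4 mM NADH. Reaction started by enzyme addition; NADH consumption followed at 340 nm for 10 min at room temperature; IC50 = concentration halving activity.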

[2] = molecular target: T1, Enoyl-(Acyl-carrier-protein) reductase (Streptococcus pneumoniae, UniProt Q9FBC5); experiment: Inhibition of Streptococcus pneumoniae FabK
T1 sequence (Q9FBC5 whole entry): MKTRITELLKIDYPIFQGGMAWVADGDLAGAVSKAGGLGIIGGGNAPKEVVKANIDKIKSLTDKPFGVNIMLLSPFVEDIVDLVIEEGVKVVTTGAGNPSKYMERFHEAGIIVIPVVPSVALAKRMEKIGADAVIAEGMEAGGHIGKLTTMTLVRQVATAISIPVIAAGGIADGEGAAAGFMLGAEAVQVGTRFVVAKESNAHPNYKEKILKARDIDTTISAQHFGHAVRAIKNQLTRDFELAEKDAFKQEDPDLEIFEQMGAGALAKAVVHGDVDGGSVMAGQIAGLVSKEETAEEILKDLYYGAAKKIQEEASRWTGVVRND
In short: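 C-terminal His-tagged FabK from S. pneumoniae R6, expressed in E. coli BL21(DE3) with 1 mM IPTG, Ni-NTA purified, used at 2 µg/mL. Buffer 100 mM MES pH 7.0, 100 mM NH4Cl, 0.2 mM crotonoyl-CoA, 0.4 mM NADH; enzyme-initiated. Absorbance at 340 nm read for 10 min at room temperature; IC50 = concentration giving 50% activity reduction.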

[3] = tested on: K562; experiment: Cytotoxicity against human K562 cells; type: functional, cell-based
[4] = tested on: Streptococcus pneumoniae; experiment: Antibacterial activity against Streptococcus pneumoniae KU197; type: functional
In short: (§1)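 Broth microdilution per NCCLS M7-A6; MIC taken as lowest concentration preventing visible growth. Strains: S. aureus ATCC29213 and S. pneumoniae KU197 (PRSP).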

[5] = tested on: Staphylococcus aureus; experiment: Antibacterial activity against Staphylococcus aureus ATCC 29213; type: functional; in short: as §1

SMILES	IC50 [1]	IC50 [2]	MIC [4]	MIC [5]	IC50 [3]
Oc1cc(Cl)ccc1Oc1ccc(Cl)cc1Cl [TRICLOSAN]	0.9 µM	> 32 µM	–	0.063 µg/mL (≈ 0.218 µM)	–
Cc1c(Cc2c(Cl)cccc2Cl)c(=O)ccn1CCc1ccc(-c2c[nH]c(CNC(=O)Nc3ncc[nH]3)n2)cc1	0.93 µM	> 32 µM	> 32 µg/mL	> 32 µg/mL	> 69 µM
Cc1c(Cc2c(Cl)cccc2Cl)c(=O)ccn1CCc1ccc(-c2c[nH]c(CNC(=O)Nc3nc4ccc(S(C)(=O)=O)cc4s3)n2)cc1	0.38 µM	0.0045 µM	0.5 µg/mL (≈ 0.693 µM)	> 32 µg/mL	> 69 µM
CS(=O)(=O)c1ccc2nc(NC(=O)NCc3nc(-c4ccccc4)c[nH]3)sc2c1	> 32 µM	–	–	> 64 µg/mL	–
O=C([O-])COc1ccc(-c2cnc(CNC(=O)Nc3ncc(Sc4ccccn4)s3)[nH]2)cc1.[Na+]	> 32 µM	0.034 µM	> 32 µg/mL	–	–
Cn1cc(CNC(=O)/C=C/c2cnc3c(c2)CCC(=O)N3)c2ccccc21	0.2 µM	> 32 µM	> 32 µg/mL	0.063 µg/mL (≈ 0.175 µM)	–
Cc1c(Cc2c(Cl)cccc2Cl)c(=O)ccn1CCc1ccc(-c2c[nH]c(CNC(=O)Nc3ncc(Sc4ccccn4)s3)n2)cc1	0.56 µM	0.016 µM	2 µg/mL (≈ 2.85 µM)	> 32 µg/mL	> 69 µM
O=C(NCc1ncc(-c2ccccc2)[nH]1)Nc1ncc(Sc2ccccn2)s1	> 32 µM	0.042 µM	2 µg/mL (≈ 4.9 µM)	–	–
O=C(NCc1ncc(-c2ccc(Br)cc2)[nH]1)Nc1ncc(Sc2ccccn2)s1	> 32 µM	0.0024 µM	0.25 µg/mL (≈ 0.513 µM)	–	–
O=C(NCc1ncc(-c2cccc(Br)c2)[nH]1)Nc1ncc(Sc2ccccn2)s1	> 32 µM	0.0053 µM	16 µg/mL (≈ 32.8 µM)	–	–

More lines, main results first:

IC50 [1]	IC50 [2]	MIC [4]	MIC [5]	SMILES	IC50 [3]
> 32 µM	> 30 µM	–	–	Cc1c(Cc2c(Cl)cccc2Cl)c(=O)ccn1/C=C/c1ccc(-c2c[nH]c(CNC(=O)Nc3ncc(Br)s3)n2)cc1	> 69 µM
0.57 µM	0.029 µM	8 µg/mL (≈ 11.9 µM)	> 32 µg/mL	Cc1c(Cc2c(Cl)cccc2Cl)c(=O)ccn1CCc1ccc(-c2c[nH]c(CNC(=O)Nc3ncc(Br)s3)n2)cc1	> 69 µM
0.82 µM	11 µM	> 32 µg/mL	> 32 µg/mL	Cc1c(Cc2c(Cl)cccc2Cl)c(=O)ccn1Cc1ccc(-c2c[nH]c(CNC(=O)Nc3ncc(Br)s3)n2)cc1	> 69 µM
0.31 µM	0.0094 µM	1 µg/mL (≈ 1.49 µM)	> 32 µg/mL	Cc1c(Cc2c(Cl)cccc2Cl)c(=O)ccn1CCc1ccc(-c2c[nH]c(CNC(=O)Nc3ncc(S(C)(=O)=O)s3)n2)cc1	> 69 µM
0.29 µM	9 µM	> 32 µg/mL	> 32 µg/mL	Cc1c(Cc2c(Cl)cccc2Cl)c(=O)ccn1C/C=C/c1ccc(-c2c[nH]c(CNC(=O)Nc3ncc(Br)s3)n2)cc1	> 69 µM
0.34 µM	6.6 µM	> 32 µg/mL	> 32 µg/mL	Cc1c(Cc2c(Cl)cccc2Cl)c(=O)ccn1CCCc1ccc(-c2c[nH]c(CNC(=O)Nc3ncc(Br)s3)n2)cc1	> 69 µM
